Consider 20 sequences from the EternaBench riboswitch data.

The test system of this data set is MS2 coat protein. Kind of data set: apparent Kd, MS2 coat protein; higher = weaker binding; RNA-MaP array; FMN 200 µM where present. In outline:
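Designs on Illumina sequencing-chip clusters, transcribed by stalled E. coli RNA polymerase, were exposed to SNAP-549-labelled MS2 coat protein in doubling steps from 0.7 or 1.5 nM up to 3 µM, without and then with constant ligand. The buffer held 100 mM Tris-HCl pH 7.5, 80 mM KCl, 4 mM MgCl2, BSA, DTT, yeast tRNA and Tween-20. Apparent Kd values are medians of filtered per-cluster binding-curve fits to green signal normalised to red-channel RNA signal and control-cluster median Fmax.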

The mark [1] stands for this setting: designed as: ON switch for flavin mononucleotide, no ligand.
Setting [2] is: ligand present: flavin mononucleotide, designed as: ON switch for flavin mononucleotide.
The mark [3] stands for this setting: designed as: OFF switch for flavin mononucleotide, no ligand.
The mark [4] stands for this setting: ligand present: flavin mononucleotide, designed as: OFF switch for flavin mononucleotide.

“AGGUCAACCACAGGAUAUGGCUAGCAUAGCUAGCCAGAAGGGUGGUCGUAUCCAUGUAAAUACAUGAGGAUCACCCAUGUAUCC”: the “apparent Kd” value by setting is: under setting [1], 283 nM; under setting [2], 79.1 nM. With “GGUUCGGGAGGAUAUGUUUUUUUUUACAUGAGGAUCACCCAUGUUUUUGUGUUUUUUUUCAUAGAAGGUUUGGGCC”, the “apparent Kd” value under setting [3] worked out at 39 nM and the “apparent Kd” value under setting [4] came to 39.3 nM. The corresponding values for “UGAUAGGACACAGGAUAUACGUGCUAGAGAUACUAGCAAAAUUUCCUCACAUGAGGAUCACCCAUGUAGAAGGGUGUCCUAUCU” are 10.3 nM and 135 nM. Take “UUAUCUCAUGAGAAGGACAUGAGGAUCACCCAUGUAGGAUAUCAUGGGUCAGUGGAAUUGAAUCUUCGGAUUCAAUUACUCUAC”: the “apparent Kd” value runs as follows: under setting [1], 60.6 nM; under setting [2], 11.5 nM. For “GAUGAGGUAGGAUAUACGAUAAUAUAGGGUAGAUAUAUAACACAUGAGGAUCACCCAUGUAGAAGGACCAGUAG”, the “apparent Kd” value by setting is: under setting [3], 33.5 nM; under setting [4], 73.4 nM.

For “CCAUGGCUGUUAGGAUAUGUCUGACAAAGUCAGACAGAAGGGACAUGAGGAUCACCCAUGUGAAGAAAACCACAUUUGCCAUGG”, the “apparent Kd” value reads like this: under setting [3], 7.74 nM; under setting [4], 7.72 nM. On to “ACAUGAGAUCUAGGAUAUAUUGUACCUACAUGUGACAUGAGGAUCACCCAUGUGGUAAGUAUGACAUAGAAGGAGAAGAUAUGU”, for which the “apparent Kd” value is 71 nM under setting [1] and 54.3 nM under setting [2].

For the sequence “GCGUAAUAGGUGUAGCUAGUCGUUCAAGAAGGGUGAAGAACAUGAGGAUCACCCAUGUGGUCUAUACAGGAUAUUGAUAUACGC”, the “apparent Kd” value under setting [2] was found to be 66.6 nM. “AUUUAUGGCCAGAAGGACAUGAGGAUCACCCAUGUAGGAUAUGGACGAUUUUACUCGGCGGUUCGUUUAGGAAGCACCGGCGGU”: the “apparent Kd” value worked out at 8.58 nM under setting [1] and 5.91 nM under setting [2]. Take “GUCAGCUCGUGAGGAUAUACAACUCUGCUUCGGCAGUGUAUUAAGAUCACAUGAGGAUCACCCAUGUAGAAGGCACGAGCUGAU”: the “apparent Kd” value under setting [3] was found to be 11.5 nM and the “apparent Kd” value under setting [4] is 178 nM. On to “GGGACCUACGAGAAGGGCUACAUGAGGAUCACCCAUGUAAAUCUUCGGGUGGCAGGAUAUCGGCGGCUACAGGAGGGCCAGGUC”, for which the “apparent Kd” value under setting [4] was 38.3 nM. Take “UGAUACUAAGAGAAGGUUCAAACUACAUAUUGCAUACAUGAGGAUCACCCAUGUUGGUGAAUAAGAAAGGAUAUUUUACUGUAU”: the “apparent Kd” value is 46.3 nM under setting [3] and 34.3 nM under setting [4]. The corresponding values for “UGGCUACAUGAGGAUCACCCAUGUCAGGAUAUGCCGUCGGCUUGCGUUCGUCGUUUGGGUAGAAGGGACUGCGG” are 83.1 nM and 91.5 nM. Taken in the same sequence, the figures for “AGGUACAUGAGGAUCACCCAUGUAAGAGACCUCAUGCGAUGUAGAAGGAUUAUCCGAGAAGAGGAAUAGGAUAUACAUGAGAAA” were 158 nM and 127 nM. The corresponding values for “CUGAGCUUAGGAUAUACGUGUUGAUCUGAUCUCGACCUAUUACAUGAGGAUCACCCAUGUAGAAGGGAGCCGGA” are 17.6 nM and 19.3 nM. For “UAAACGUUCUAGAAGGUGCUAGCGAUAAGCUAGCAAGGAUAUAGACAUGAGGAUCACCCAUGUCUUUGUGACAUCGACAUACUU”, the “apparent Kd” value is, setting by setting: under setting [3], 9.03 nM; under setting [4], 12.1 nM.

Turning to “CUGAUGUGAGGAUAUCAACGCCAUGUCUUUGACAUGGCGCAUGAGAAGGCACAUGAGGAUCACCCAUGUUCUUC”, the “apparent Kd” value is 36 nM under setting [3] and 640 nM under setting [4]. For “AGCGGGUGGGUAGGAUAUGGCUAUGUCUCAUUGCUAGAAGGACCAGCUGCUACAUGAGGAUCACCCAUGUCGUAGUGCACCCAG”, the “apparent Kd” value stood at 195 nM under setting [1] and 12.7 nM under setting [2]. The corresponding values for “GACACUAUGUUUGUCAGAUAGAGAGAGGAUAUGGGUCAUGAGACAUGAGGAUCACCCAUGUAUAAUCAGAAGGCUCGAGUACGA” are 19.1 nM and 13.7 nM. In the case of “ACAGGCUUCGAGAAGGACAUGAGGAUCACCCAUGUGCGUGUGAAGCAGCCGUGAGGCUGCAUCAUGUAGGAUAUCGGAGUCUGG”, the “apparent Kd” value under setting [3] came out at 76 nM and the “apparent Kd” value under setting [4] was found to be 504 nM.

In general, apparent Kd refers to a dissociation constant that holds for the conditions of the assay.
